Experimental findings from the RNAGym collection of RNA variant scans (doi:10.1126/science.aae0568) are described below.

Variants at the floor of the assay were thinned out. A value given as a limit tells only on which side of the number the result lay.

To fix the notation:
B1: tRNA (parent)
chain: GUUCCGUUGGCGUAAUGGUAACGCGUCUCCCUCCUAAGGAGAAGACUGCGGGUUCGAGUCCCGUACGGAACG

The variants in the data set derive from B1. Briefly: yeast fitness relative to wild type (ratio to wild type); higher = fitter; tRNA-Arg(CCU), competitive growth, 37 C, YPD. Summed up:
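A pool of Saccharomyces cerevisiae strains, each with a tRNA-Arg(CCU) gene variant at the native genomic locus, was competed in YPD at 37°C for 24 hours across six parallel replicates. The variants had been chemically synthesised at a 3% per-site mutation rate over 69 sites, and gene amplicons before and after competition were read by 100-nucleotide paired-end sequencing. Darwinian fitness relative to wild type rested on changes in genotype frequencies. Genotypes required ≥ 100 starting reads, and estimates < 0.5 were set to 0.5.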
In the case of GUUCCGUUGGCGUAAUGGUAACGCGUCUCCCUCCUAAGGAGAAGAUUGCGGGUUUGAGUCCCGUACGGUACG [C46U C55U A69U], the yeast fitness is 0.76.
For the variant GUUCCGUUGGCGUAAUGGUAACGCGUCUCCCUCCUAAGGAGAAGAUUGAGGGUUCGAGUCCCGUACGGAACG [C46U C49A], the yeast fitness is 0.858.
Next, GUUCCGUUGGCGUAAUGGUAACGCGUCUCCCUCCUAAGGAGAAGAUUGUGGGUUCGAGUCCCGUACGGAACG [C46U C49U]: 0.98.
Next, GUUCCGUUGGCGUAAUGGUAACGCGUCUCCCUCCUAAGGAGAAGAUUGCGGGUUCGAGUACCGUACGGAUCG [C46U C60A A70U]: 0.585; GUUCCGUUGGCGUAAUGGUAACGCGUCUCCCUCCUAAGGAGAAGAGUGCGGGUUCGAGUCCCAUUCGGAACG [C46G G63A A65U]: 0.721.
Take GUUCCGUUGGCGUAAUGGUAACGCGUCUCCCUCCUAAGGAGAAGAUUGCGGGUUCGAGUCCCGUACGGGACG [C46U A69G]: the yeast fitness turned out to be 0.894.
As to GUUCCGUUGGCGUAAUGGUAACGCGUCUCCCUCCUAAGGAGAAGAUUGCGCGUUCGAGUCCCGUACGGAACG [C46U G51C], the yeast fitness came out at 0.571.
Take GUUCCGUUGGCGUAAUGGUAACGCGUCUCCCUCCUAAGGAGAAGAUUGCGGGUUCGAGUCCCAUACGGAACG [C46U G63A]: the yeast fitness worked out at 0.769.
Next, GUUCCGUUGGCGUAAUGGUAACGCGUCUCCCUCCUAAGGAGAAGAGUGCGGGUCCGAGUACAGUACGGAACG [C46G U54C C60A C62A]: ≤ 0.5.
Regarding GUUCCGUUGGCGUAAUGGUAACGCGUCUCCCUCCUAAGGAGAAGAGUGCGGGUUCGAGUCUCGUACGGAACG [C46G C61U], the yeast fitness came to 1.05.
As to GUUCCGUUGGCGUAAUGGUAACGCGUCUCCCUCCUAAGGAGAAGAGUGCGGGUUCGAGUCACGUACGGAACG [C46G C61A], the yeast fitness was 0.678.
With GUUCCGUUGGCGUAAUGGUAACGCGUCUCCCUCCUAAGGAGAAGAUUGCGGGUUCGAGUCCCGUCUGGAACG [C46U A65C C66U], the yeast fitness is 0.721.
GUUCCGUUGGCGUAAUGGUAACGCGUCUCCCUCCUAAGGAGAAGAUUGCGGGUUCGAGUGCCGUUCGGAACG [C46U C60G A65U]: the yeast fitness turned out to be 0.557.
For GUUCCGUUGGCGUAAUGGUAACGCGUCUCCCUCCUAAGGAGAAGAGUGCAGGUUCGAGUCCAGUACGGAACG [C46G G50A C62A] the value was 0.603; for GUUCCGUUGGCGUAAUGGUAACGCGUCUCCCUCCUAAGGAGAAGAUUGCGGGUUCGAGUCCGGUACGGAACG [C46U C62G], 0.969; for GUUCCGUUGGCGUAAUGGUAACGCGUCUCCCUCCUAAGGAGAAGAUUGCGGGUUCGCGUCCCGUACGGAACG [C46U A57C], 0.638.
For GUUCCGUUGGCGUAAUGGUAACGCGUCUCCCUCCUAAGGAGAAGAUUGCGGGUUCGGGUCCCGUACGGAACG [C46U A57G], the yeast fitness turned out to be 0.994.
For GUUCCGUUGGCGUAAUGGUAACGCGUCUCCCUCCUAAGGAGAAGAUUGCGGGUUCGAGUCCCGUACGCAACG [C46U G68C] the value was 1.02; for GUUCCGUUGGCGUAAUGGUAACGCGUCUCCCUCCUAAGGAGAAGAUUGCGGGUUCGAGUCCCGUACGGAACG [C46U], 0.986; for GUUCCGUUGGCGUAAUGGUAACGCGUCUCCCUCCUAAGGAGAAGAUUGCGGGUUCGAGUUCCGUACGGAACG [C46U C60U], 0.807.
As for GUUCCGUUGGCGUAAUGGUAACGCGUCUCCCUCCUAAGGAGAAGAUUGCGGGUUCGAGUGCCGUACGGAACG [C46U C60G], the yeast fitness stood at 0.627.
Next, GUUCCGUUGGCGUAAUGGUAACGCGUCUCCCUCCUAAGGAGAAGAUUGCGGGUUCGAGUACCGUACGGAACG [C46U C60A]: 0.543; GUUCCGUUGGCGUAAUGGUAACGCGUCUCCCUCCUAAGGAGAAGAGUGCGGAUUCGAGUCCCGUACGGAACG [C46G G52A]: 0.843.
For GUUCCGUUGGCGUAAUGGUAACGCGUCUCCCUCCUAAGGAGAAGAGUGCGGCUUCGAGUCCCGUACGGAACG [C46G G52C] the value was 0.585; for GUUCCGUUGGCGUAAUGGUAACGCGUCUCCCUCCUAAGGAGAAGAUUGCGGGUUCGAGUCGCGUACGGUACG [C46U C61G A69U], 0.627; for GUUCCGUUGGCGUAAUGGUAACGCGUCUCCCUCCUAAGGAGAAGAGUGCGGGUUCGAGUCCCGUACGUAACG [C46G G68U], 0.658.
Regarding GUUCCGUUGGCGUAAUGGUAACGCGUCUCCCUCCUAAGGAGAAGAGUGCGGGUUCGAGUCCCGUACGCAACG [C46G G68C], the yeast fitness was found to be 0.795.
For GUUCCGUUGGCGUAAUGGUAACGCGUCUCCCUCCUAAGGAGAAGAGUGCGGGUUCGAGUCCCGUACGAAACG [C46G G68A] the value was 0.825; for GUUCCGUUGGCGUAAUGGUAACGCGUCUCCCUCCUAAGGAGAAGAGUGCGGGCUCGAGUCCCGUACGGAACG [C46G U53C], 0.903; for GUUCCGUUGGCGUAAUGGUAACGCGUCUCCCUCCUAAGGAGAAGAUUGCGGGUUCGGGUCCCGUAAGGAACG [C46U A57G C66A], ≤ 0.5.
On to GUUCCGUUGGCGUAAUGGUAACGCGUCUCCCUCCUAAGGAGAAGAUUGCGGGUUCAAGUCGCGUACGGAACG [C46U G56A C61G], for which the yeast fitness was ≤ 0.5.
Next, GUUCCGUUGGCGUAAUGGUAACGCGUCUCCCUCCUAAGGAGAAGAGUGCGGGUUCGAGUCCUGUAUGGAACG [C46G C62U C66U]: 0.746.
Turning to GUUCCGUUGGCGUAAUGGUAACGCGUCUCCCUCCUAAGGAGAAGAGUGCAGGUUCGAGUCCCGUACGGAACG [C46G G50A], the yeast fitness was found to be 1.04.
Consider GUUCCGUUGGCGUAAUGGUAACGCGUCUCCCUCCUAAGGAGAAGAGUGCCGGUUCGAGUCCCGUACGGAACG [C46G G50C], for which the yeast fitness was 0.949.
Regarding GUUCCGUUGGCGUAAUGGUAACGCGUCUCCCUCCUAAGGAGAAGAGUGCGGAUUCGAGUCCUGUACGGAACG [C46G G52A C62U], the yeast fitness amounted to 0.639.
GUUCCGUUGGCGUAAUGGUAACGCGUCUCCCUCCUAAGGAGAAGAGUGCGGGUUCGAGUCCGGUACGGAACG [C46G C62G]: the yeast fitness is 0.786.
In the case of GUUCCGUUGGCGUAAUGGUAACGCGUCUCCCUCCUAAGGAGAAGAGUGCGGGUUCGAGUCCUGUACGGAACG [C46G C62U], the yeast fitness was determined as 0.982.
